Test results taken from ChEMBL document CHEMBL1152965, “Synthesis and in vitro antiplasmodial evaluation of 4-anilino-2-trichloromethylquinazolines” (Bioorg Med Chem, 2009).

Columns and labels:
[1] = system: Salmonella enterica subsp. enterica; experiment: Mutagenic activity in Salmonella Typhimurium TA98 assessed as number of spontaneous and drug-induced revertants after 48 hrs in absence of 4% S9 mixture by Ames test; format: toxicity, organism-based; details: salmonella enterica subsp. enterica serovar typhimurium
Procedure, shortened: (§1)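 Liquid-incubation Ames variant. Tester strains grown overnight in nutrient broth. 5×10^-3 M DMSO solution of compound added to 0.1 mL culture, with or without 4% S9 mix, 1 h at 37 °C with shaking. Top agar added and mixture plated on Vogel-Bonner agar. After 48 h at 37 °C in the dark, revertants per plate counted with a laser colony counter.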

Toxoplasma gondii = experiment: Antitoxoplasmic activity against Toxoplasma gondii tachyzoites infected in HFF assessed as beta-galactosidase activity after 96 hrs by colorimetric microtiter assay; format: functional, organism-based
Procedure, shortened: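 Tachyzoites of the PRU-β-Gal strain. 10⁴ HFF cells per well grown to confluence in phenol-red-free RPMI with 10% FCS. Monolayers infected with 2.10³ parasites per well for 3 h, then compounds in DMSO (final <0.5%) added in triplicate. Incubated 96 h at 37 °C, 6% CO₂. CPRG added at 500 µM final for a further 24 h. Read at 570/630 nm, blanked on uninfected wells. IC50 from three independent experiments.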

Plasmodium falciparum = experiment: Antimalarial activity as reduced parasitaemia after 48 hrs against chloroquine, pyrimethamine and proguanil-resistant Plasmodium falciparum W2 infected in type A+ human erythrocytes by flow cytometry; format: functional, organism-based; details: W2, 48 h
HepG2 = experiment: Cytotoxicity against human HepG2 cells after 72 hrs by MTT assay; format: cell-based; details: HepG2, 72 h
Procedure, shortened: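 HepG2 cells plated in RPMI with 10% FBS and grown 24 h, then exposed to a range of compound concentrations for 72 h at 37 °C, 6% CO₂. MTT (5 mg/mL stock) added for 2 h, formazan dissolved in DMSO and read at 570 nm against 630 nm. Viability expressed as percent of untreated control. CC50 taken from the dose-response curve.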

[2] = Selectivity index, ratio IC50 for human HepG2 cells to IC50 for chloroquine, pyrimethamine and proguanil-resistant Plasmodium falciparum W2; format: functional
Procedure, shortened: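 SI = HepG2 IC50 / W2 IC50. MTT 2 h, formazan dissolved in DMSO, absorbance 570 nm (ref 630 nm). Viability as % of untreated control, IC50 from dose-response curve.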

[3] = Selectivity index, ratio of IC50 for human K562 cells to IC50 for chloroquine, pyrimethamine and proguanil-resistant Plasmodium falciparum W2; format: toxicity, cell-based; details: K562 cells (cytotoxicity) versus Plasmodium falciparum W2, read-out: Ratio IC50
Procedure, shortened: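 SI = K562 IC50 / W2 IC50. Live cells counted by flow cytometry after propidium iodide stain. IC50 by non-linear regression, mean of three independent experiments.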

[4] = system: Salmonella enterica subsp. enterica; experiment: Mutagenic activity in Salmonella Typhimurium TA97a assessed as number of spontaneous and drug-induced revertants after 48 hrs in presence of 4% S9 mixture by Ames test; format: toxicity, organism-based; details: salmonella enterica subsp. enterica serovar typhimurium; procedure, shortened: as §1
[5] = system: Salmonella enterica subsp. enterica; experiment: Mutagenic activity in Salmonella Typhimurium TA102 assessed as number of spontaneous and drug-induced revertants after 48 hrs in absence of 4% S9 mixture by Ames test; format: toxicity, organism-based; details: salmonella enterica subsp. enterica serovar typhimurium; procedure, shortened: as §1
[6] = system: Salmonella enterica subsp. enterica; experiment: Mutagenic activity in Salmonella Typhimurium TA97a assessed as number of spontaneous and drug-induced revertants after 48 hrs in absence of 4% S9 mixture by Ames test; format: toxicity, organism-based; details: salmonella enterica subsp. enterica serovar typhimurium; procedure, shortened: as §1
[7] = system: Salmonella enterica subsp. enterica; experiment: Mutagenic activity in Salmonella Typhimurium TA100 assessed as number of spontaneous and drug-induced revertants after 48 hrs in presence of 4% S9 mixture by Ames test; format: toxicity, organism-based; details: salmonella enterica subsp. enterica serovar typhimurium; procedure, shortened: as §1
Leishmania donovani = experiment: Antileishmanial activity against Leishmania donovani HOM/IN/01/2001 promastigotes after 72 hrs by flow cytometry; format: functional, organism-based; details: HOM/IN/01/2001, 72 h
Procedure, shortened: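 GFP-transfected promastigotes, log phase, in M199 with 10% FCS and 500 µg/mL G418, seeded at 10⁵ parasites/mL. Compounds in DMSO (final <0.5% v/v) added in duplicate over a concentration range. Incubated 72 h at 27 °C.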

K562 = experiment: Cytotoxicity against human K562 cells after 72 hrs by flow cytometry; format: cell-based; details: K562, 72 h
Procedure, shortened: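 Chemosensitive K562 subline, late log phase, in phenol-red-free RPMI with 10% serum. Compound range added in duplicate (DMSO <0.5%). After 72 h at 37 °C, 6% CO₂, cells stained with propidium iodide and live cells in a 100 µL sample counted by flow cytometry. IC50 from non-linear regression of dose-response curves, mean of three independent experiments.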

[8] = system: Salmonella enterica subsp. enterica; experiment: Mutagenic activity in Salmonella Typhimurium TA102 assessed as number of spontaneous and drug-induced revertants after 48 hrs in presence of 4% S9 mixture by Ames test; format: toxicity, organism-based; details: salmonella enterica subsp. enterica serovar typhimurium; procedure, shortened: as §1
[9] = system: Salmonella enterica subsp. enterica; experiment: Mutagenic activity in Salmonella Typhimurium TA98 assessed as number of spontaneous and drug-induced revertants after 48 hrs in presence of 4% S9 mixture by Ames test; format: toxicity, organism-based; details: salmonella enterica subsp. enterica serovar typhimurium; procedure, shortened: as §1

Structure (SMILES)	Activity [1]	IC50 (Toxoplasma gondii) [µM]	IC50 (Plasmodium falciparum) [µM]	IC50 (HepG2) [µM]	Ratio IC50 [2]	selectivity ratio [3]	Activity [4]	Activity [5]	Activity [6]	Activity [7]	IC50 (Leishmania donovani) [µM]	IC50 (K562) [µM]	Activity [8]	Activity [9]
Clc1cccc(Nc2nc(C(Cl)(Cl)Cl)nc3ccccc23)c1	Not Active	> 50	1.7	> 100	>58.8	> 29.4	Not Active	Not Active	Not Active	Not Active	> 50	> 50	Not Active	Not Active
ClC(Cl)(Cl)c1nc(Nc2cccc(Br)c2)c2ccccc2n1	Not Active	> 50	2.2	> 100	>45.5	> 22.7	Not Active	Not Active	Not Active	Not Active	> 50	> 50	Not Active	Not Active
